What was measured:
[1] = test system: OCI-AML-3; assay: (§1) Anticancer activity against human OCI-AML3 cells expressing mutant NPM1 assessed as apoptosis for 48 hrs by annexin-V and TO-PRO3 staining based flow cytometry; format: functional, cell-based
Method in brief: (§2)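 OCI-AML3 cells (NPM1c+) in logarithmic growth, passaged 2–3 times weekly. Cells were exposed to the indicated compound concentrations for 48 hr, then stained with annexin V and TO-PRO 3. Percent apoptotic cells was read by flow cytometry. AP50 is the concentration at which 50% of cells undergo apoptosis.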

[2] = as §1; format: functional, cell-based; settings: OCI-AML-3, 48 h; method in brief: as §2
[3] = test system: NCI-H322M; assay: Anticancer activity against human NCI-H322M cells after 48 hrs by sulforhodamine B assay; format: functional
Method in brief: (§3)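 NCI-60 human tumour cell line panel. Compounds dissolved in DMSO/H2O and tested at five 10-fold dilutions (10⁻⁴ M to 10⁻⁸ M) for 48 hr. GI50 is the molar concentration giving 50% reduction in net cell growth relative to cell numbers on day 0.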

[4] = test system: MDA-MB-435; assay: Anticancer activity against human MDA-MB-435 cells after 48 hrs by sulforhodamine B assay; format: functional; settings: MDA-MB-435, 48 h; method in brief: as §3
[5] = Anticancer activity against human Hs 578T cells after 48 hrs by sulforhodamine B assay; format: functional; method in brief: as §3
[6] = test system: MCF7; assay: Anticancer activity against human MCF7 cells after 48 hrs by sulforhodamine B assay; format: functional; settings: MCF7, 48 h; method in brief: as §3
[7] = test system: OVCAR-3; assay: Anticancer activity against human OVCAR3 cells after 48 hrs by sulforhodamine B assay; format: functional; settings: OVCAR-3, 48 h; method in brief: as §3
[8] = test system: A498; assay: Anticancer activity against human A498 cells after 48 hrs by sulforhodamine B assay; format: functional; settings: A498, 48 h; method in brief: as §3
[9] = test system: UO-31; assay: Anticancer activity against human UO31 cells after 48 hrs by sulforhodamine B assay; format: functional; settings: UO-31, 48 h
Method in brief: (§4)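 NCI-60 panel protocol. Compounds were dissolved in DMSO/H2O and tested at five 10-fold concentrations (10⁻⁴ to 10⁻⁸ M) with 48 hr incubation. GI50 is the molar concentration giving a 50% reduction in net cell growth relative to cell numbers on day 0.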

[10] = test system: OVCAR-5; assay: Anticancer activity against human OVCAR5 cells after 48 hrs by sulforhodamine B assay; format: functional; settings: OVCAR-5, 48 h; method in brief: as §3
[11] = test system: OVCAR-8; assay: Anticancer activity against human OVCAR8 cells after 48 hrs by sulforhodamine B assay; format: functional; settings: OVCAR-8, 48 h; method in brief: as §3
[12] = test system: HL-60(TB); assay: Anticancer activity against human HL-60(TB) cells after 48 hrs by sulforhodamine B assay; format: functional; settings: HL-60, 48 h; method in brief: as §3
[13] = test system: MDA-MB-468; assay: Anticancer activity against human MDA-MB-468 cells after 48 hrs by sulforhodamine B assay; format: functional; settings: MDA-MB-468, 48 h; method in brief: as §3
[14] = test system: SN12C; assay: Anticancer activity against human SN12C cells after 48 hrs by sulforhodamine B assay; format: functional; method in brief: as §3
[15] = test system: SK-MEL-28; assay: Anticancer activity against human SK-MEL-28 cells after 48 hrs by sulforhodamine B assay; format: functional; settings: SK-MEL-28, 48 h; method in brief: as §3
[16] = test system: SNB-75; assay: Anticancer activity against human SNB75 cells after 48 hrs by sulforhodamine B assay; format: functional; settings: SNB-75, 48 h; method in brief: as §3
[17] = Anticancer activity against human MOLT4 cells after 48 hrs by sulforhodamine B assay; format: functional; settings: MOLT-4, 48 h; method in brief: as §3
[18] = test system: TK-10; assay: Anticancer activity against human TK10 cells after 48 hrs by sulforhodamine B assay; format: functional; settings: TK-10, 48 h; method in brief: as §4
[19] = test system: HCT-116; assay: Anticancer activity against human HCT116 cells after 48 hrs by sulforhodamine B assay; format: functional; settings: HCT-116, 48 h; method in brief: as §3
[20] = Anticancer activity against human RXF393 cells after 48 hrs by sulforhodamine B assay; format: functional; settings: RXF 393, 48 h; method in brief: as §3
[21] = test system: HOP-62; assay: Anticancer activity against human HOP62 cells after 48 hrs by sulforhodamine B assay; format: functional; settings: HOP-62, 48 h; method in brief: as §3
[22] = Anticancer activity against human RPMI8226 cells after 48 hrs by sulforhodamine B assay; format: functional; settings: RPMI-8226, 48 h; method in brief: as §3
[23] = test system: OVCAR-4; assay: Anticancer activity against human OVCAR4 cells after 48 hrs by sulforhodamine B assay; format: functional; settings: OVCAR-4, 48 h; method in brief: as §3
[24] = test system: KM12; assay: Anticancer activity against human KM12 cells after 48 hrs by sulforhodamine B assay; format: functional; settings: KM12, 48 h; method in brief: as §3
[25] = test system: SNB-19; assay: Anticancer activity against human SNB19 cells after 48 hrs by sulforhodamine B assay; format: functional; settings: SNB-19, 48 h; method in brief: as §3
[26] = Anticancer activity against human SF295 cells after 48 hrs by sulforhodamine B assay; format: functional; settings: SF-295, 48 h; method in brief: as §3
[27] = test system: 786-0; assay: Anticancer activity against human 786-0 cells after 48 hrs by sulforhodamine B assay; format: functional; settings: 786-0, 48 h; method in brief: as §3
[28] = test system: DU-145; assay: Anticancer activity against human DU145 cells after 48 hrs by sulforhodamine B assay; format: functional; settings: DU-145, 48 h; method in brief: as §3
[29] = Anticancer activity against human COLO205 cells after 48 hrs by sulforhodamine B assay; format: functional; settings: COLO 205, 48 h; method in brief: as §3
[30] = test system: SR; assay: Anticancer activity against human SR cells after 48 hrs by sulforhodamine B assay; format: functional; method in brief: as §4
[31] = test system: HCT-15; assay: Anticancer activity against human HCT15 cells after 48 hrs by sulforhodamine B assay; format: functional; settings: HCT-15, 48 h; method in brief: as §3
[32] = test system: IGROV-1; assay: Anticancer activity against human IGROV1 cells after 48 hrs by sulforhodamine B assay; format: functional; settings: IGROV-1, 48 h; method in brief: as §3
[33] = test system: BT-549; assay: Anticancer activity against human BT549 cells after 48 hrs by sulforhodamine B assay; format: functional; settings: BT-549, 48 h; method in brief: as §3
[34] = test system: U-251; assay: Anticancer activity against human U251 cells after 48 hrs by sulforhodamine B assay; format: functional; settings: U-251, 48 h; method in brief: as §4
[35] = Anticancer activity against human NCI-ADR-RES cells after 48 hrs by sulforhodamine B assay; format: functional; method in brief: as §3
[36] = test system: MDA-MB-231; assay: Anticancer activity against human MDA-MB-231 cells after 48 hrs by sulforhodamine B assay; format: functional; settings: MDA-MB-231, 48 h; method in brief: as §3
[37] = test system: HT-29; assay: Anticancer activity against human HT-29 cells after 48 hrs by sulforhodamine B assay; format: functional; settings: HT-29, 48 h; method in brief: as §3
[38] = test system: SK-MEL-2; assay: Anticancer activity against human SK-MEL-2 cells after 48 hrs by sulforhodamine B assay; format: functional; settings: SK-MEL-2, 48 h; method in brief: as §3
[39] = test system: UACC-257; assay: Anticancer activity against human UACC257 cells after 48 hrs by sulforhodamine B assay; format: functional; settings: UACC-257, 48 h; method in brief: as §4
[40] = test system: CCRF-CEM; assay: Anticancer activity against human CCRF-CEM cells after 48 hrs by sulforhodamine B assay; format: functional; method in brief: as §3
[41] = Anticancer activity against human LOXIMVI cells after 48 hrs by sulforhodamine B assay; format: functional; settings: LOX IMVI; method in brief: as §3
[42] = test system: SK-MEL-5; assay: Anticancer activity against human SK-MEL-5 cells after 48 hrs by sulforhodamine B assay; format: functional; settings: SK-MEL-5, 48 h; method in brief: as §3
[43] = test system: SF-268; assay: Anticancer activity against human SF268 cells after 48 hrs by sulforhodamine B assay; format: functional; settings: SF-268, 48 h; method in brief: as §3
[44] = test system: CAKI-1; assay: Anticancer activity against human Caki1 cells after 48 hrs by sulforhodamine B assay; format: functional; settings: CAKI-1, 48 h; method in brief: as §3
[45] = test system: NCI-H460; assay: Anticancer activity against human NCI-H460 cells after 48 hrs by sulforhodamine B assay; format: functional; settings: NCI-H460, 48 h; method in brief: as §3
[46] = test system: NCI-H226; assay: Anticancer activity against human NCI-H226 cells after 48 hrs by sulforhodamine B assay; format: functional; settings: NCI-H226, 48 h; method in brief: as §3
[47] = Anticancer activity against human SF539 cells after 48 hrs by sulforhodamine B assay; format: functional; settings: SF-539, 48 h; method in brief: as §3
[48] = test system: Malme-3M; assay: Anticancer activity against human MALME-3M cells after 48 hrs by sulforhodamine B assay; format: functional; method in brief: as §3
[49] = test system: K562; assay: Anticancer activity against human K562 cells after 48 hrs by sulforhodamine B assay; format: functional; settings: K562, 48 h; method in brief: as §3
[50] = test system: SK-OV-3; assay: Anticancer activity against human SKOV3 cells after 48 hrs by sulforhodamine B assay; format: functional; settings: SK-OV-3, 48 h; method in brief: as §3
[51] = test system: ACHN; assay: Anticancer activity against human ACHN cells after 48 hrs by sulforhodamine B assay; format: functional; method in brief: as §3
[52] = test system: NCI-H522; assay: Anticancer activity against human NCI-H522 cells after 48 hrs by sulforhodamine B assay; format: functional; settings: NCI-H522, 48 h; method in brief: as §3
[53] = test system: A549; assay: Anticancer activity against human A549/ATCC cells after 48 hrs by sulforhodamine B assay; format: functional; settings: A549, 48 h; method in brief: as §3
[54] = test system: M14; assay: Anticancer activity against human M14 cells after 48 hrs by sulforhodamine B assay; format: functional; settings: M14, 48 h; method in brief: as §3
[55] = Anticancer activity against human HCC2998 cells after 48 hrs by sulforhodamine B assay; format: functional; settings: HCC 2998, 48 h; method in brief: as §3
[56] = test system: SW-620; assay: Anticancer activity against human SW620 cells after 48 hrs by sulforhodamine B assay; format: functional; settings: SW-620, 48 h; method in brief: as §4
[57] = test system: T47D; assay: Anticancer activity against human T47D cells after 48 hrs by sulforhodamine B assay; format: functional; method in brief: as §4
[58] = Anticancer activity against human HOP92 cells after 48 hrs by sulforhodamine B assay; format: functional; settings: HOP-92, 48 h; method in brief: as §3

SMILES: Cc1c(C=C2C(=O)NC(=S)NC2=O)c2ccccc2n1Cc1ccc(Br)cc1
- Activity [1]: Dose-dependent effect
- AC50 [2]: 3300 nM

SMILES: COC(=O)c1ccc(Cn2c(C)c(C=C3C(=O)NC(=S)NC3=O)c3ccccc32)cc1
- GI50 [3]: 530 nM
- GI50 [4]: 220 nM
- GI50 [5]: 220 nM
- GI50 [6]: 400 nM
- GI50 [7]: 300 nM
- GI50 [8]: 190 nM
- GI50 [9]: 410 nM
- GI50 [10]: 420 nM
- GI50 [11]: 320 nM
- GI50 [12]: 220 nM
- GI50 [13]: 340 nM
- GI50 [14]: 410 nM
- GI50 [15]: 1050 nM
- GI50 [16]: 460 nM
- GI50 [17]: 350 nM
- GI50 [18]: 310 nM
- GI50 [19]: 260 nM
- GI50 [20]: 300 nM
- GI50 [21]: 390 nM
- GI50 [22]: 310 nM
- GI50 [23]: 460 nM
- GI50 [24]: 310 nM
- GI50 [25]: 1050 nM
- GI50 [26]: 350 nM
- GI50 [27]: 320 nM
- GI50 [28]: 340 nM
- GI50 [29]: 200 nM
- GI50 [30]: 320 nM
- GI50 [31]: 330 nM
- GI50 [32]: 510 nM
- GI50 [33]: 310 nM
- GI50 [34]: 320 nM
- GI50 [35]: 350 nM
- GI50 [36]: 380 nM
- GI50 [37]: 310 nM
- GI50 [38]: 1120 nM
- GI50 [39]: 800 nM
- GI50 [40]: 340 nM
- GI50 [41]: 320 nM
- GI50 [42]: 1130 nM
- GI50 [43]: 420 nM
- GI50 [44]: 500 nM
- GI50 [45]: 330 nM
- Activity [1]: Dose-dependent effect
- AC50 [2]: 1750 nM
- GI50 [46]: 410 nM
- GI50 [47]: 220 nM
- GI50 [48]: 1480 nM
- GI50 [49]: 270 nM
- GI50 [50]: 450 nM
- GI50 [51]: 510 nM
- GI50 [52]: 250 nM
- GI50 [53]: 1360 nM
- GI50 [54]: 330 nM
- GI50 [55]: 400 nM
- GI50 [56]: 400 nM
- GI50 [57]: 1860 nM
- GI50 [58]: 250 nM
